The values below come from ChEMBL document CHEMBL3243924, “Synthesis and biological activity of 5-fluoro- and 5-methyl-1,3-oxazine-2,6(3H)-dione” (J Med Chem, 1979).

Data set [1] in a line: Stability of the compound in bacterial growth medium by UV spectra analysis. The gist of the method:
(§1)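 Compound held in bacterial growth medium at pH 7.2. Degradation was followed as the time-dependent decrease in UV absorbance at 306 nm.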

Data set [2] concerns Enterococcus faecium. Kind of data set: Growth inhibition of Streptococcus faecium assessed as [I]/[S] for 50% growth inhibition in presence of 1 uM to 1 mM cytidine. In kind it is functional.
Data set [3] relates to Enterococcus faecium. The data set can be described thus: Growth inhibition of Streptococcus faecium assessed as [I]/[S] for 50% growth inhibition in presence of 1 uM to 1 mM uridine. In kind it is functional.
In data set [4] the test system is Enterococcus faecium. Kind of data set: Growth inhibition of Streptococcus faecium assessed as [I]/[S] for 50% growth inhibition in presence of 1 uM to 1 mM thymine. In kind it is functional.
Data set [5] relates to Enterococcus faecium. Kind of data set: Growth inhibition of Streptococcus faecium assessed as [I]/[S] for 50% growth inhibition in presence of 1 uM to 1 mM cytosine. In kind it is functional.
The next data set relates to L1210. The data set can be described thus: Growth inhibition of mouse L1210 cells. Type of data set: functional.
Data set [6] can be described thus: Stability of the compound in mouse […] cell growth medium assessed as compound degradation.
A short description of data set [7]: Half life in synthetic growth medium at 37 degC.
Data set [8] can be described thus: Stability of the compound in bacterial growth medium assessed as compound degradation at pH 7.2. As to conditions: buffer. Put shortly:
as §1

Data set [9] relates to Enterococcus faecium. Kind of data set: Growth inhibition of Streptococcus faecium assessed as [I]/[S] for 50% growth inhibition in presence of 1 uM to 1 mM thymidine. Type of data set: functional.
In data set [10] the test system is Enterococcus faecium. Kind of data set: Growth inhibition of Streptococcus faecium assessed as [I]/[S] for 50% growth inhibition in presence of 1 uM to 1 mM uracil. Type of data set: functional.
The subject of another data set is Escherichia coli. Kind of data set: Growth inhibition of Escherichia coli. In kind it is functional.
For data set [11], the system named is Enterococcus faecium. Kind of data set: Growth inhibition of Streptococcus faecium assessed as [I]/[S] for 50% growth inhibition in presence of 1 uM to 1 mM 2'-deoxycytidine. In kind it is functional.
Data set [12] deals with Enterococcus faecium. Kind of data set: Growth inhibition of Streptococcus faecium assessed as inhibition index [I]/[S] for 50% growth inhibition in presence of 1 uM to 1 mM 2'-deoxyuridine. In kind it is functional.
The test system of data set [13] is Enterococcus faecium. Kind of data set: Growth inhibition of Streptococcus faecium. Type of data set: functional.
Data set [14] in a line: Stability of the compound in synthetic growth medium assessed as compound remaining at 37 degC after 16 hrs. In kind it is physicochemical. As to conditions: read-out: Stability.

Consider `O=c1[nH]cc(F)c(=O)o1`, for which the Stability result in data set [1], in data set [6] and in data set [8] was “Unstable” in each case. Also, the Ratio in the data set with Enterococcus faecium [2] is 8; in the data set with Enterococcus faecium [3], 90; in the data set on Enterococcus faecium [4], 120; in the data set with Enterococcus faecium [5] it was 7; with Enterococcus faecium [9], 110; in the data set with Enterococcus faecium [10], 90. Besides, the Ratio with Enterococcus faecium [11] is 10; with Enterococcus faecium [12], 100. The ID50 is 1 ×10⁻⁵ M in the data set with L1210, 1 ×10⁻⁷ M in the data set on Escherichia coli and 9 ×10⁻⁸ M in the data set with Enterococcus faecium [13]. In data set [7], the half-life was 4 h.
`O=c1cc[nH]c(=O)o1`: in data set [14], the remaining at 16 h worked out at 15%. Moreover, the ID50 in the data set with L1210 came to 4 ×10⁻⁵ M; with Escherichia coli, 4 ×10⁻⁷ M; with Enterococcus faecium [13] it was 2 ×10⁻⁵ M.
For the compound `Cc1c[nH]c(=O)oc1=O`, the ID50 in the data set on L1210 is greater than 1 ×10⁻⁴ M; with Escherichia coli, 3 ×10⁻⁴ M; with Enterococcus faecium [13], greater than 1 ×10⁻⁴ M.
